Series [1] can be described thus: Antioxidant activity assessed as HNE quenching at 1 mM after 180 mins by HPLC analysis. In kind it is functional. In a few lines: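 HNE consumption measured with dipeptide at 1 mM in 10 mmol PBS pH 7.4, 180 min at 37 °C. Remaining HNE measured by reversed-phase HPLC with PDA detection at 224 nm. Column at 37 °C. Isocratic H2O/CH3CN/HCOOH 40/60/0.1. Result given as % aldehyde consumed relative to a blank without compound.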

Series [2] is described as follows: Antioxidant activity assessed as PYR quenching after 180 mins by HPLC analysis. Type of series: functional. Also on record: concentration or dose not given beside the values. In outline:
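Pyridoxal used as the target aldehyde under the same incubation (180 min). Consumption determined by HPLC with fluorimetric detection. Expressed as % aldehyde consumed versus a blank incubated without compound.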

Series [3] in a line: Selectivity ratio of antioxidant activity assessed as HNE quenching to antioxidant activity assessed as PYR quenching. In a few lines: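 Ratio of % HNE quenched to % pyridoxal quenched. Both measured after 180 min incubation, with % consumption taken against blanks without compound.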
A short description of series [4]: Stability in human serum assessed as compound remaining at 50 uM after 30 mins by LC-MS analysis. In kind it is ADME, cell-free. The following applies: read-out: Stability.

This note sets out measurements from ChEMBL document CHEMBL2407007, “Exploring the space of histidine containing dipeptides in search of novel efficient RCS sequestering agents” (Eur J Med Chem, 2013).

Residues, ends and D or L forms follow the SMILES beside them.

As for `COC(=O)[C@H](Cc1cnc[nH]1)NC(=O)[C@@H](N)CCSC`, the Activity in series [1] came to 0.17%; in series [2], 2.61%. Further, in series [3], the Selectivity ratio is 0.07.

Regarding `NC(=O)[C@H](Cc1cnc[nH]1)NC(=O)[C@@H](N)Cc1c[nH]c2ccccc12`, the values for the Activity in series [1] and in series [2] were 8.62% and 1.86%, respectively. Also, the Selectivity ratio in series [3] came out at 6.01.

Regarding `NCCCC[C@H](N)C(=O)N[C@@H](Cc1cnc[nH]1)C(N)=O`, the Activity in series [1] was determined as 15.7%; in series [2], 0.41%. Further, the Selectivity ratio in series [3] is 38.3. Moreover, in series [4], the remaining at 0.5 h, 50 µM is 67.7%.

On to `NC(=O)[C@@H](Cc1cnc[nH]1)NC(=O)[C@@H](N)Cc1c[nH]c2ccccc12`, for which the figures for the Activity in series [1] and in series [2] were 11.2% and 0.13%, respectively. Besides, in series [3], the Selectivity ratio stood at 86.2.

Regarding `C[C@@H](O)[C@H](N)C(=O)N[C@H](Cc1cnc[nH]1)C(N)=O`, the Activity stood at 12.1% in series [1] and 6.62% in series [2]. Further, the Selectivity ratio in series [3] was 1.83.

For the compound `COC(=O)[C@@H](Cc1cnc[nH]1)NC(=O)[C@@H](N)CCCCN`, the values for the Activity in series [1] and in series [2] were 10.2% and 0.35%, respectively. Further, the Selectivity ratio in series [3] came to 29.1. For the same compound, the remaining at 0.5 h, 50 µM in series [4] is 90.5%.

As for `COC(=O)[C@H](Cc1cnc[nH]1)NC(=O)[C@@H](N)CO`, the figures for the Activity in series [1] and in series [2] were 5.18% and 0.1%, respectively. Besides, in series [3], the Selectivity ratio came to 51.8.

On to `COC(=O)[C@@H](Cc1cnc[nH]1)NC(=O)[C@@H](N)CCSC`, for which the Activity in series [1] stood at 1.81%; in series [2] it was 3.11%. Besides, the Selectivity ratio in series [3] came to 0.58.

In the case of `COC(=O)[C@@H](Cc1cnc[nH]1)NC(=O)[C@@H](N)CCC(=O)O`, the results for the Activity in series [1] and in series [2] were 13.1% and 0.73%, respectively. For the same compound, the Selectivity ratio in series [3] is 18.

As to `COC(=O)[C@H](Cc1c[nH]cn1)NC(=O)[C@@H](N)Cc1c[nH]c2ccccc12`, the Activity stood at 11.7% in series [1] and 4.2% in series [2]. The Selectivity ratio in series [3] stood at 2.79.

On to `COC(=O)[C@H](Cc1cnc[nH]1)NC(=O)[C@@H](N)CS`, for which the figures for the Activity in series [1] and in series [2] were 100% and 25.3%, respectively. In series [3], the Selectivity ratio came out at 3.96.

`NC(=O)[C@H](Cc1cnc[nH]1)NC(=O)[C@@H](N)CS`: the Activity in series [1] is 100%; in series [2], 27.7%. Moreover, the Selectivity ratio in series [3] was found to be 3.61.

As to `NC(=O)[C@H](Cc1cnc[nH]1)NC(=O)[C@@H](N)Cc1ccccc1`, the values for the Activity in series [1] and in series [2] were 9.79% and 1.22%, respectively. In series [3], the Selectivity ratio is 8.02.

As to `NC(=O)CC[C@H](N)C(=O)N[C@H](Cc1cnc[nH]1)C(N)=O`, the Activity in series [1] is 14.8%; in series [2] it was 1.57%. Further, the Selectivity ratio in series [3] stood at 9.4. The remaining at 0.5 h, 50 µM in series [4] stood at 81.3%.

In the case of `COC(=O)[C@H](Cc1cnc[nH]1)NC(=O)[C@@H](N)Cc1cnc[nH]1`, the Activity is 6% in series [1] and 1.82% in series [2]. The Selectivity ratio in series [3] worked out at 3.3.

For the compound `N=C(N)NCCC[C@H](N)C(=O)N[C@H](Cc1cnc[nH]1)C(N)=O`, the Activity in series [1] was determined as 12%; in series [2], 0.43%. The Selectivity ratio in series [3] was 27.9.

Consider `CC[C@H](C)[C@H](N)C(=O)N[C@H](Cc1cnc[nH]1)C(N)=O`, for which the Activity in series [1] was 5.13%; in series [2] it was 0.59%. The Selectivity ratio in series [3] was 8.69.

Regarding `COC(=O)[C@H](Cc1cnc[nH]1)NC(=O)[C@@H](N)Cc1ccc(O)cc1`, the values for the Activity in series [1] and in series [2] were 12.5% and 4.02%, respectively. Besides, the Selectivity ratio in series [3] came out at 3.12.

Turning to `N=C(N)NCCC[C@H](N)C(=O)N[C@@H](Cc1cnc[nH]1)C(N)=O`, the Activity in series [1] came to 7.79%; in series [2], 0.26%. In series [3], the Selectivity ratio was 30.

Regarding `COC(=O)[C@@H](Cc1cnc[nH]1)NC(=O)[C@@H](N)Cc1ccc(O)cc1`, the Activity in series [1] amounted to 27.4%; in series [2] it was 1.29%. Further, the Selectivity ratio in series [3] turned out to be 21.3. For the same compound, the remaining at 0.5 h, 50 µM in series [4] was 40.5%.

Take `NC(=O)[C@H](Cc1cnc[nH]1)NC(=O)[C@@H](N)CC(=O)O`: the values for the Activity in series [1] and in series [2] were 5.99% and 1.49%, respectively. Further, the Selectivity ratio in series [3] came to 5.16.

For `COC(=O)[C@@H](Cc1cnc[nH]1)NC(=O)[C@@H](N)Cc1cnc[nH]1`, the Activity in series [1] was 8.86%; in series [2] it was 7.7%. For the same compound, the Selectivity ratio in series [3] was 1.15.

For `CC[C@H](C)[C@H](N)C(=O)N[C@@H](Cc1cnc[nH]1)C(N)=O`, the values for the Activity in series [1] and in series [2] were 7.09% and 2.02%, respectively. For the same compound, in series [3], the Selectivity ratio is 3.51.

For `COC(=O)[C@@H](Cc1cnc[nH]1)NC(=O)[C@@H](N)Cc1c[nH]c2ccccc12`, the Activity came out at 18.8% in series [1] and 5.81% in series [2]. Also, in series [3], the Selectivity ratio stood at 3.24.

Consider `COC(=O)[C@H](Cc1cnc[nH]1)NC(=O)[C@@H](N)CCCCN`, for which the values for the Activity in series [1] and in series [2] were 31.3% and 1.87%, respectively. Moreover, the Selectivity ratio in series [3] was determined as 16.7. The remaining at 0.5 h, 50 µM in series [4] is 87.5%.

As to `NC(=O)[C@@H](Cc1cnc[nH]1)NC(=O)[C@@H](N)Cc1ccccc1`, the Activity in series [1] amounted to 6.7%; in series [2], 0.7%. In series [3], the Selectivity ratio came out at 9.57.

For `NCCCC[C@H](N)C(=O)N[C@H](Cc1cnc[nH]1)C(N)=O`, the Activity is 4.16% in series [1] and 0.75% in series [2]. For the same compound, the Selectivity ratio in series [3] came out at 5.55. In addition, in series [4], the remaining at 0.5 h, 50 µM worked out at 68%.

`NC(=O)[C@@H](Cc1cnc[nH]1)NC(=O)[C@@H](N)Cc1cnc[nH]1`: the Activity was 9.16% in series [1] and 7.28% in series [2]. In addition, the Selectivity ratio in series [3] turned out to be 1.26.

For `COC(=O)[C@H](Cc1cnc[nH]1)NC(=O)[C@@H](N)CCC(=O)O`, the values for the Activity in series [1] and in series [2] were 12.2% and 0.76%, respectively. Besides, in series [3], the Selectivity ratio is 16.1.

For `NC(=O)[C@H](Cc1cnc[nH]1)NC(=O)[C@@H](N)Cc1cnc[nH]1`, the Activity in series [1] amounted to 9.81%; in series [2] it was 7.86%. For the same compound, the Selectivity ratio in series [3] stood at 1.35.

`COC(=O)[C@H](Cc1cnc[nH]1)NC(=O)[C@@H](N)CC(N)=O`: the Activity in series [1] worked out at 9.59%; in series [2], 1%. Moreover, the Selectivity ratio in series [3] is 9.59.

On to `NCC(=O)N[C@@H](Cc1cnc[nH]1)C(=O)O` (H-Gly-His-OH), for which the figures for the Activity in series [1] and in series [2] were 9.11% and 3.77%, respectively. Also, the Selectivity ratio in series [3] is 2.42.

In the case of `COC(=O)[C@H](Cc1cnc[nH]1)NC(=O)[C@@H](N)C(C)C`, the Activity amounted to 4.97% in series [1] and 0.87% in series [2]. Moreover, the Selectivity ratio in series [3] is 5.71.

Consider `C[C@@H](O)[C@H](N)C(=O)N[C@@H](Cc1cnc[nH]1)C(N)=O`, for which the values for the Activity in series [1] and in series [2] were 3.9% and 1.42%, respectively. In addition, the Selectivity ratio in series [3] turned out to be 2.75.

On to `NC(=O)[C@@H](Cc1cnc[nH]1)NC(=O)[C@@H](N)CC(=O)O`, for which the Activity in series [1] was 5.98%; in series [2], 1.16%. Besides, the Selectivity ratio in series [3] came out at 4.02.

In the case of `COC(=O)[C@@H](Cc1cnc[nH]1)NC(=O)[C@@H](N)C(C)C`, the Activity in series [1] was 16.9%; in series [2], 3.62%. Moreover, the Selectivity ratio in series [3] stood at 4.67.

Turning to `COC(=O)[C@@H](Cc1cnc[nH]1)NC(=O)[C@@H](N)CS`, the Activity was 100% in series [1] and 40.8% in series [2]. The Selectivity ratio in series [3] turned out to be 2.45.

In the case of `NC(=O)CC[C@H](N)C(=O)N[C@@H](Cc1cnc[nH]1)C(N)=O`, the Activity in series [1] amounted to 9.37%; in series [2] it was 2.65%. Moreover, in series [3], the Selectivity ratio worked out at 3.54.

With `NC(=O)[C@@H](Cc1cnc[nH]1)NC(=O)[C@@H](N)CS`, the values for the Activity in series [1] and in series [2] were 100% and 37.2%, respectively. Moreover, the Selectivity ratio in series [3] was 2.69.

For the compound `COC(=O)[C@@H](Cc1cnc[nH]1)NC(=O)[C@@H](N)CO`, the figures for the Activity in series [1] and in series [2] were 5.91% and 2.08%, respectively. Also, the Selectivity ratio in series [3] is 2.84.

For the compound `COC(=O)[C@@H](Cc1cnc[nH]1)NC(=O)[C@@H](N)CC(N)=O`, the Activity was 9.5% in series [1] and 1.14% in series [2]. In series [3], the Selectivity ratio was determined as 8.33.

In the case of `NCCC(=O)N[C@@H](Cc1c[nH]cn1)C(=O)O`, the Activity in series [1] was 48.2%; in series [2] it was 5.57%. Besides, in series [3], the Selectivity ratio came to 8.65.
